Data reported in BindingDB's records for doi:10.1021/jm2013198 (Bar-Ilan University, 2012).

Target: T1, P2Y purinoceptor 6 (Rattus norvegicus, UniProt Q63371)
Assay: (§1) Agonist activity at rat P2Y purinoceptor 6 expressed in human 1321N1 cells assessed as increase in intracellular calcium concentration by spectrofluorimetry
Outline: (§2)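 1321N1 astrocytoma cells lacking endogenous P2Y receptors, stably transfected with turkey P2Y1, human P2Y2, human P2Y4 or rat P2Y6, grown in DMEM with 5% FBS, penicillin/streptomycin and 500 µg/mL G-418. Fura-2-loaded cell suspensions were exposed at 37 °C in 10 mM Hepes-buffered saline, pH 7.4, with 1 mM CaCl2 and 1 mM MgCl2. Peak [Ca2+]i rise by dual-excitation spectrofluorometry across concentrations; EC50 from curve fits; three experiments on separate days per subtype.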

T1 sequence (Q63371 whole entry): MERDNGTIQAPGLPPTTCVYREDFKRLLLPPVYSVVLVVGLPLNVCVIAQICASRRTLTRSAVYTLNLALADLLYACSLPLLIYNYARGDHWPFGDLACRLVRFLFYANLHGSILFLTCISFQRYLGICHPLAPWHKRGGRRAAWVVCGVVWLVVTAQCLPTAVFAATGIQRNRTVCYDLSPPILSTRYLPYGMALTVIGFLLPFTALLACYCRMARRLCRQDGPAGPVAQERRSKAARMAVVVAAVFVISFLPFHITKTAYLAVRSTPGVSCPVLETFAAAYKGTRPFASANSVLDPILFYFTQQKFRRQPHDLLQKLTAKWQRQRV

Row | Structure (SMILES) | EC50
1 | BP(=O)(OC[C@H]1O[C@@H](n2ccc(=O)[nH]c2=O)[C@H](O)[C@@H]1O)OP(=O)(O)OP(=O)(O)OP(=O)(O)OC[C@H]1O[C@@H](n2ccc(=O)[nH]c2=O)[C@H](O)[C@@H]1O (some centres undefined) | 36100 nM
2 | BP(=O)(OC[C@H]1O[C@@H](n2ccc(=O)[nH]c2=O)[C@H](O)[C@@H]1O)OP(=O)(O)OP(=O)(O)OC[C@H]1O[C@@H](n2ccc(=O)[nH]c2=O)[C@H](O)[C@@H]1O (some centres undefined) | 720 nM
3 | BP(=O)(OP(=O)(O)OC[C@H]1O[C@@H](n2cnc3c(N)ncnc32)[C@H](O)[C@@H]1O)OP(=O)(O)OP(=O)(O)OC[C@H]1O[C@@H](n2ccc(=O)[nH]c2=O)[C@H](O)[C@@H]1O (some centres undefined) | 1290 nM
4 | BP(=O)(OP(=O)(O)OC[C@H]1O[C@@H](n2ccc(=O)[nH]c2=O)[C@H](O)[C@@H]1O)OP(=O)(O)OP(=O)(O)OC[C@H]1O[C@@H](n2ccc(=O)[nH]c2=O)[C@H](O)[C@@H]1O (some centres undefined) | 1930 nM
5 | BP(=O)(OP(=O)(O)OC[C@H]1O[C@@H](n2ccc(=O)[nH]c2=O)[C@H](O)[C@@H]1O)OP(=O)(O)OP(=O)(O)OC[C@H]1O[C@@H](n2cnc3c(N)ncnc32)[C@H](O)[C@@H]1O (some centres undefined) | 20900 nM

Target: T2, P2Y purinoceptor 1 (Meleagris gallopavo, UniProt P49652)
Assay: (§3) Agonist activity at turkey P2Y purinoceptor 1 expressed in human 1321N1 cells assessed as increase in intracellular calcium concentration by spectrofluorimetry

T2 sequence (P49652 whole entry): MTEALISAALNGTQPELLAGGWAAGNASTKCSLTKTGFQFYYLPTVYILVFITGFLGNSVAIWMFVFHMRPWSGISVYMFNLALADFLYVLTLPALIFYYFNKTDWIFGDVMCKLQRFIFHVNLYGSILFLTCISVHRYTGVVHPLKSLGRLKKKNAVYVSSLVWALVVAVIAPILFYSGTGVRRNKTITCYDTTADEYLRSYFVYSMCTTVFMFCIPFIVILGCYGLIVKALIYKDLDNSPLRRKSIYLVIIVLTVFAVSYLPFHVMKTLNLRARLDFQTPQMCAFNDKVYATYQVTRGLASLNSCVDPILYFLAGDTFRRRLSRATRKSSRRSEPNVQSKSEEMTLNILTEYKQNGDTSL

Row | Structure (SMILES) | EC50
6 | BP(=O)(OC[C@H]1O[C@@H](n2cnc3c(N)ncnc32)[C@H](O)[C@@H]1O)OP(=O)(O)OP(=O)(O)OP(=O)(O)OC[C@H]1O[C@@H](n2cnc3c(N)ncnc32)[C@H](O)[C@@H]1O (some centres undefined) | 1480 nM
7 | BP(=O)(OC[C@H]1O[C@@H](n2cnc3c(N)ncnc32)[C@H](O)[C@@H]1O)OP(=O)(O)OP(=O)(O)OC[C@H]1O[C@@H](n2cnc3c(N)ncnc32)[C@H](O)[C@@H]1O (some centres undefined) | 800 nM
8 | BP(=O)(OP(=O)(O)OC[C@H]1O[C@@H](n2cnc3c(N)ncnc32)[C@H](O)[C@@H]1O)OP(=O)(O)OP(=O)(O)OC[C@H]1O[C@@H](n2ccc(=O)[nH]c2=O)[C@H](O)[C@@H]1O (some centres undefined) | 6900 nM
9 | BP(=O)(OP(=O)(O)OC[C@H]1O[C@@H](n2ccc(=O)[nH]c2=O)[C@H](O)[C@@H]1O)OP(=O)(O)OP(=O)(O)OC[C@H]1O[C@@H](n2cnc3c(N)ncnc32)[C@H](O)[C@@H]1O (some centres undefined) | 500 nM
10 | BP(=O)(OP(=O)(O)OC[C@H]1O[C@@H](n2cnc3c(N)ncnc32)[C@H](O)[C@@H]1O)OP(=O)(O)OP(=O)(O)OC[C@H]1O[C@@H](n2cnc3c(N)ncnc32)[C@H](O)[C@@H]1O (some centres undefined) | 3000 nM

Target: T3, P2Y purinoceptor 2 (Homo sapiens, UniProt P41231)
Assay: (§4) Agonist activity at human P2Y purinoceptor 2 expressed in human 1321N1 cells assessed as increase in intracellular calcium concentration by spectrofluorimetry
Outline: as §2

T3 sequence (P41231 whole entry): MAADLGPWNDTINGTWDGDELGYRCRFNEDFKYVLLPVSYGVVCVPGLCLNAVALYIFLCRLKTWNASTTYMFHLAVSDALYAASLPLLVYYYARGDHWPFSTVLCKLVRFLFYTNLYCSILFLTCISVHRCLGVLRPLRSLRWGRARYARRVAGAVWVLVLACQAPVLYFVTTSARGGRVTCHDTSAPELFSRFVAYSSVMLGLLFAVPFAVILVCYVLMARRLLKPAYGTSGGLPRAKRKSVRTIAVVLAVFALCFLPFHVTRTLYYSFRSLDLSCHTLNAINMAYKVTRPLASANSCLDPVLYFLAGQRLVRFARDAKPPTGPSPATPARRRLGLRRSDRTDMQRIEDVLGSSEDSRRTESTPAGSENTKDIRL

Row | Structure (SMILES) | EC50
11 | BP(=O)(OC[C@H]1O[C@@H](n2cnc3c(N)ncnc32)[C@H](O)[C@@H]1O)OP(=O)(O)OP(=O)(O)OP(=O)(O)OC[C@H]1O[C@@H](n2cnc3c(N)ncnc32)[C@H](O)[C@@H]1O (some centres undefined) | 25900 nM
12 | BP(=O)(OP(=O)(O)OC[C@H]1O[C@@H](n2cnc3c(N)ncnc32)[C@H](O)[C@@H]1O)OP(=O)(O)OP(=O)(O)OC[C@H]1O[C@@H](n2ccc(=O)[nH]c2=O)[C@H](O)[C@@H]1O (some centres undefined) | 64200 nM

Target: T4, P2Y purinoceptor 4 (Homo sapiens, UniProt P51582)
Assay: (§5) Agonist activity at human P2Y purinoceptor 4 expressed in human 1321N1 cells assessed as increase in intracellular calcium concentration by spectrofluorimetry
Outline: (§6)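 1321N1 astrocytoma cells (no endogenous P2Y receptors) stably expressing hP2Y4, grown in DMEM with 5% FBS, penicillin/streptomycin and 500 μg/mL G-418. Fura-2-loaded cell suspensions; compounds applied at various concentrations, 37 °C, 10 mM Hepes-buffered saline pH 7.4 with 1 mM CaCl2/MgCl2. Peak [Ca2+]i rise by dual-excitation fluorometry gives EC50; UTP reference agonist; three experiments on separate days.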

T4 sequence (P51582 whole entry): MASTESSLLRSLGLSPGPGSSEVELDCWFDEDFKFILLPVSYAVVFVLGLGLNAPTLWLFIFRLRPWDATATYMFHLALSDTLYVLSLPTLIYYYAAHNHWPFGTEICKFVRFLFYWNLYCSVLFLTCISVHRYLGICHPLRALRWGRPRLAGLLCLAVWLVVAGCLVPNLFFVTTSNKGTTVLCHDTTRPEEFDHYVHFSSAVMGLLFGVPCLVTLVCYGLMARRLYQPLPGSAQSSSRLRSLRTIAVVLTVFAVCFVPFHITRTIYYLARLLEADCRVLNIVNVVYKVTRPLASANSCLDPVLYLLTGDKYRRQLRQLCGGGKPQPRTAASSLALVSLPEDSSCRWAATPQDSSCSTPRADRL

Row | Structure (SMILES) | EC50
13 | BP(=O)(OC[C@H]1O[C@@H](n2ccc(=O)[nH]c2=O)[C@H](O)[C@@H]1O)OP(=O)(O)OP(=O)(O)OP(=O)(O)OC[C@H]1O[C@@H](n2ccc(=O)[nH]c2=O)[C@H](O)[C@@H]1O (some centres undefined) | 9400 nM

Target: T4, P2Y purinoceptor 4
Assay: as §5
Outline: as §6

Row | Structure (SMILES) | EC50
14 | BP(=O)(OC[C@H]1O[C@@H](n2ccc(=O)[nH]c2=O)[C@H](O)[C@@H]1O)OP(=O)(O)OP(=O)(O)OP(=O)(O)OC[C@H]1O[C@@H](n2ccc(=O)[nH]c2=O)[C@H](O)[C@@H]1O (some centres undefined) | 9400 nM

Target: T2, P2Y purinoceptor 1
Assay: as §3
Outline: as §2

Row | Structure (SMILES) | EC50
15 | BP(=O)(OC[C@H]1O[C@@H](n2cnc3c(N)ncnc32)[C@H](O)[C@@H]1O)OP(=O)(O)OP(=O)(O)OP(=O)(O)OC[C@H]1O[C@@H](n2cnc3c(N)ncnc32)[C@H](O)[C@@H]1O (some centres undefined) | 1480 nM
16 | BP(=O)(OC[C@H]1O[C@@H](n2cnc3c(N)ncnc32)[C@H](O)[C@@H]1O)OP(=O)(O)OP(=O)(O)OC[C@H]1O[C@@H](n2cnc3c(N)ncnc32)[C@H](O)[C@@H]1O (some centres undefined) | 800 nM
17 | BP(=O)(OP(=O)(O)OC[C@H]1O[C@@H](n2ccc(=O)[nH]c2=O)[C@H](O)[C@@H]1O)OP(=O)(O)OP(=O)(O)OC[C@H]1O[C@@H](n2cnc3c(N)ncnc32)[C@H](O)[C@@H]1O (some centres undefined) | 500 nM
18 | BP(=O)(OP(=O)(O)OC[C@H]1O[C@@H](n2cnc3c(N)ncnc32)[C@H](O)[C@@H]1O)OP(=O)(O)OP(=O)(O)OC[C@H]1O[C@@H](n2cnc3c(N)ncnc32)[C@H](O)[C@@H]1O (some centres undefined) | 3000 nM

Target: T1, P2Y purinoceptor 6
Assay: as §1
Outline: as §2

Row | Structure (SMILES) | EC50
19 | BP(=O)(OC[C@H]1O[C@@H](n2ccc(=O)[nH]c2=O)[C@H](O)[C@@H]1O)OP(=O)(O)OP(=O)(O)OP(=O)(O)OC[C@H]1O[C@@H](n2ccc(=O)[nH]c2=O)[C@H](O)[C@@H]1O (some centres undefined) | 36100 nM
20 | BP(=O)(OC[C@H]1O[C@@H](n2ccc(=O)[nH]c2=O)[C@H](O)[C@@H]1O)OP(=O)(O)OP(=O)(O)OC[C@H]1O[C@@H](n2ccc(=O)[nH]c2=O)[C@H](O)[C@@H]1O (some centres undefined) | 720 nM
21 | BP(=O)(OP(=O)(O)OC[C@H]1O[C@@H](n2cnc3c(N)ncnc32)[C@H](O)[C@@H]1O)OP(=O)(O)OP(=O)(O)OC[C@H]1O[C@@H](n2ccc(=O)[nH]c2=O)[C@H](O)[C@@H]1O (some centres undefined) | 1290 nM
22 | BP(=O)(OP(=O)(O)OC[C@H]1O[C@@H](n2ccc(=O)[nH]c2=O)[C@H](O)[C@@H]1O)OP(=O)(O)OP(=O)(O)OC[C@H]1O[C@@H](n2ccc(=O)[nH]c2=O)[C@H](O)[C@@H]1O (some centres undefined) | 1930 nM
23 | BP(=O)(OP(=O)(O)OC[C@H]1O[C@@H](n2ccc(=O)[nH]c2=O)[C@H](O)[C@@H]1O)OP(=O)(O)OP(=O)(O)OC[C@H]1O[C@@H](n2cnc3c(N)ncnc32)[C@H](O)[C@@H]1O (some centres undefined) | 20900 nM

Target: T3, P2Y purinoceptor 2
Assay: as §4

Row | Structure (SMILES) | EC50
24 | BP(=O)(OC[C@H]1O[C@@H](n2cnc3c(N)ncnc32)[C@H](O)[C@@H]1O)OP(=O)(O)OP(=O)(O)OP(=O)(O)OC[C@H]1O[C@@H](n2cnc3c(N)ncnc32)[C@H](O)[C@@H]1O (some centres undefined) | 25900 nM
